Source: ChEMBL document CHEMBL1140930 (J Med Chem, 2009)

Tests used:
[1] = Antiproliferative activity against human KB/HeLa cells by XTT assay; type: functional, cell-based
Procedure, shortened: (§1)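 XTT metabolic read-out. Cells seeded at 1 × 10³–8 × 10⁴ cells/well for logarithmic growth and exposed to graded concentrations for 48 h. At least two replicates. IC50 from nonlinear regression of dose-response curves. LT12/MDR: rat LT12 with ectopic human MDR-1. L1210/VCR: MDR-1 expressing, MRP-1 negative.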

[2] = Cell cycle arrest in human KB/HeLa cells assessed as G2/M phase accumulation at 31.6 nM after 24 hrs by FACS analysis; type: functional, cell-based
Procedure, shortened: (§2)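 Subconfluent KB/HeLa cells exposed to a range of compound concentrations for 24 h at 37 °C, then detached and fixed in 70% ethanol. DNA stained with propidium iodide after RNase digestion and measured by flow cytometry. Cell-cycle phase fractions taken from cell cycle analysis software. At least two replicates.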

RKO [3] = experiment: Antiproliferative activity against human RKO cells containing ecdysone-inducible expression vector of p27kipl by XTT assay; type: functional, cell-based
Procedure, shortened: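 RKO cells carried an ecdysone-inducible p27Kip1 vector and were tested with and without induction. On day 1 they were plated with or without 3 µM ponasterone A, which gives G1 arrest, at 2 × 10⁴ cells/well induced or 6 × 10³ not induced, then held 24 h at 37 °C. Compound was then added for 48 h at 37 °C, followed by a standard XTT assay. IC50 came from nonlinear regression, n ≥ 2.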

[4] = Cell cycle arrest in human KB/HeLa cells assessed as G2/M phase accumulation at 1000 nM after 24 hrs by FACS analysis; type: functional, cell-based; procedure, shortened: as §2
[5] = Cell cycle arrest in human KB/HeLa cells assessed as S phase accumulation at 100 nM after 24 hrs by FACS analysis; type: functional, cell-based; procedure, shortened: as §2
[6] = Cell cycle arrest in human KB/HeLa cells assessed as G1 phase accumulation at 10 nM after 24 hrs by FACS analysis; type: functional, cell-based; procedure, shortened: as §2
[7] = Antiproliferative activity against rat LT12 cells ectopic expression of human MDR1 after 48 hrs by XTT assay; type: functional, cell-based; conditions: LT12, 48 h; procedure, shortened: as §1
[8] = Cell cycle arrest in human KB/HeLa cells assessed as G2/M phase accumulation at 10 nM after 24 hrs by FACS analysis; type: functional, cell-based; procedure, shortened: as §2
[9] = Cell cycle arrest in human KB/HeLa cells assessed as S phase accumulation at 10 nM after 24 hrs by FACS analysis; type: functional, cell-based; procedure, shortened: as §2
[10] = Cell cycle arrest in human KB/HeLa cells assessed as G2/M phase accumulation at 100 nM after 24 hrs by FACS analysis; type: functional, cell-based; procedure, shortened: as §2
L1210 [11] = experiment: Antiproliferative activity against vincristine-resistance MRP1 negative mouse L1210 cells expressing human MDR1 after 48 hrs by XTT assay; type: functional, cell-based; conditions: L1210, 48 h; procedure, shortened: as §1
P388 [12] = experiment: Antiproliferative activity against mouse P388 cells after 48 hrs by XTT assay; type: functional, cell-based; conditions: P388, 48 h
Procedure, shortened: (§3)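 XTT metabolic-activity read-out of proliferation. Cells were seeded at 1 × 10³-8 × 10⁴ cells/well for logarithmic growth and exposed to a range of compound concentrations for 48 h. IC50 came from nonlinear regression of dose-response curves, with at least two replicates. The P388/Adr subline was doxorubicin-selected with elevated MDR-1.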

P388 [13] = experiment: Antiproliferative activity against doxorubicin-resistant mouse P388 cells expressing MDR1 protein after 48 hrs by XTT assay; type: functional, cell-based; conditions: P388, 48 h; procedure, shortened: as §3
RKO [14] = experiment: Antiproliferative activity against human RKO cells by XTT assay; type: functional, cell-based
Procedure, shortened: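 RKO colon cells with ecdysone-inducible p27Kip1. Day 1: plated with or without 3 µM ponasterone A for 24 h, giving G1 arrest when induced (2 × 10⁴ cells/well induced; 6 × 10³ not induced). Day 2: compound added (DMSO control) for 48 h at 37 °C, then standard XTT. At least duplicate. IC50 by nonlinear regression.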

[15] = Cell cycle arrest in human KB/HeLa cells assessed as G1 phase accumulation at 1 nM after 24 hrs by FACS analysis; type: functional, cell-based; procedure, shortened: as §2
[16] = Cell cycle arrest in human KB/HeLa cells assessed as G1 phase accumulation at 316 nM after 24 hrs by FACS analysis; type: functional, cell-based; procedure, shortened: as §2
SK-OV-3 = experiment: Antiproliferative activity against human SKOV3 cells by XTT assay; type: functional, cell-based; procedure, shortened: as §3
[17] = Cell cycle arrest in human KB/HeLa cells assessed as G2/M phase accumulation at 316 nM after 24 hrs by FACS analysis; type: functional, cell-based; procedure, shortened: as §2
[18] = Cell cycle arrest in human KB/HeLa cells assessed as G1 phase accumulation at 31.6 nM after 24 hrs by FACS analysis; type: functional, cell-based; procedure, shortened: as §2
[19] = Cell cycle arrest in human KB/HeLa cells assessed as G1 phase accumulation at 0.1 nM after 24 hrs by FACS analysis; type: functional, cell-based; procedure, shortened: as §2
[20] = Cell cycle arrest in human KB/HeLa cells assessed as S phase accumulation at 1 nM after 24 hrs by FACS analysis; type: functional, cell-based; procedure, shortened: as §2
Tubulin [21] = target: T1, Tubulin (Sus scrofa, UniProt P02554+P02550); experiment: Inhibition of pig brain tubulin polymerization after 30 mins by turbidimetric assay
Procedure, shortened: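 Microtubule protein from porcine brain (80–90% tubulin, 10–20% MAPs), purified by two disassembly/reassembly cycles. Assay buffer: 20 mM PIPES pH 6.8, 80 mM NaCl, 0.5 mM MgCl2, 1 mM EGTA, 1 mM DTT. Protein at 1.2 mg/mL with 0.6 mM GTP final, 1% DMSO final, 37 °C.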

[22] = Cell cycle arrest in human KB/HeLa cells assessed as G1 phase accumulation at 1000 nM after 24 hrs by FACS analysis; type: functional, cell-based; procedure, shortened: as §2
L1210 [23] = experiment: Antiproliferative activity against mouse L1210 cells after 48 hrs by XTT assay; type: functional, cell-based; conditions: L1210, 48 h; procedure, shortened: as §3
Tubulin [24] = target: T1, Tubulin; experiment: Displacement of [3H]Colchicine from pig biotinylated tubulin after 2 hrs by SPA; type: protein assay
[25] = Cell cycle arrest in human KB/HeLa cells assessed as G1 phase accumulation at 100 nM after 24 hrs by FACS analysis; type: functional, cell-based; procedure, shortened: as §2
K562 = experiment: Antiproliferative activity against human K562 cells after 48 hrs; type: functional, cell-based; conditions: K562, 48 h
Procedure, shortened: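 K562 cells (RPMI 1640, 10% FBS, 37 °C, 5% CO2) plated at 2 × 10⁵ cells/mL. Compounds dissolved in DMSO/methanol 1:1, vehicle 0.5%. Cells counted in a Neubauer chamber after 48 h and expressed as % of untreated control. Triplicate wells, three experiments. IC50 from nonlinear regression.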

[26] = Cell cycle arrest in human KB/HeLa cells assessed as S phase accumulation at 31.6 nM after 24 hrs by FACS analysis; type: functional, cell-based; procedure, shortened: as §2
[27] = Antiproliferative activity against rat LT12 cells after 48 hrs by XTT assay; type: functional, cell-based; conditions: LT12, 48 h; procedure, shortened: as §3
[28] = Cell cycle arrest in human KB/HeLa cells assessed as G1 phase accumulation at 3.16 nM after 24 hrs by FACS analysis; type: functional, cell-based; procedure, shortened: as §2
[29] = Cell cycle arrest in human KB/HeLa cells assessed as G2/M phase accumulation at 3.16 nM after 24 hrs by FACS analysis; type: functional, cell-based; procedure, shortened: as §2
SF-268 = experiment: Antiproliferative activity against human SF268 cells by XTT assay; type: functional, cell-based; procedure, shortened: as §1
[30] = Cell cycle arrest in human KB/HeLa cells assessed as G2/M phase accumulation after 24 hrs by FACS analysis; type: functional, cell-based; procedure, shortened: as §2
[31] = Cell cycle arrest in human KB/HeLa cells assessed as G2/M phase accumulation at 0.3 nM after 24 hrs by FACS analysis; type: functional, cell-based; procedure, shortened: as §2
[32] = Cell cycle arrest in human KB/HeLa cells assessed as G1 phase accumulation at 0.3 nM after 24 hrs by FACS analysis; type: functional, cell-based; procedure, shortened: as §2
[33] = Cell cycle arrest in human KB/HeLa cells assessed as S phase accumulation at 316 nM after 24 hrs by FACS analysis; type: functional, cell-based; procedure, shortened: as §2
[34] = Cell cycle arrest in human KB/HeLa cells assessed as S phase accumulation at 0.3 nM after 24 hrs by FACS analysis; type: functional, cell-based; procedure, shortened: as §2
[35] = Cell cycle arrest in human KB/HeLa cells assessed as G2/M phase accumulation at 1 nM after 24 hrs by FACS analysis; type: functional, cell-based; procedure, shortened: as §2
[36] = Cell cycle arrest in human KB/HeLa cells assessed as S phase accumulation at 1000 nM after 24 hrs by FACS analysis; type: functional, cell-based; procedure, shortened: as §2
[37] = Cell cycle arrest in human KB/HeLa cells assessed as S phase accumulation at 3.16 nM after 24 hrs by FACS analysis; type: functional, cell-based; procedure, shortened: as §2
Tubulin [38] = target: T1, Tubulin; experiment: Displacement of [3H]paclitaxel from pig biotinylated tubulin after 2 hrs by SPA; type: protein assay
NCI-H460 = experiment: Antiproliferative activity against human NCI-H460 cells by XTT assay; type: functional, cell-based; procedure, shortened: as §1
[39] = Cell cycle arrest in human KB/HeLa cells assessed as G2/M phase accumulation at 0.1 nM after 24 hrs by FACS analysis; type: functional, cell-based; procedure, shortened: as §2
[40] = Cell cycle arrest in human KB/HeLa cells assessed as S phase accumulation at 0.1 nM after 24 hrs by FACS analysis; type: functional, cell-based; procedure, shortened: as §2

## COc1ccc(C(=O)C=C2c3ccccc3C(=O)c3ccccc32)cc1
[1]
  IC50: 0.06 µM
[2]
  Activity: 8.4%
RKO [3]
  IC50: > 9 µM
[4]
  Activity: 88.5%
[5]
  Activity: 16.7%
[6]
  Activity: 62.7%
[7]
  IC50: 0.05 µM
[8]
  Activity: 11.3%
[9]
  Activity: 26%
[10]
  Activity: 74.9%
L1210 [11]
  IC50: 0.05 µM
P388 [12]
  IC50: 0.04 µM
P388 [13]
  IC50: 0.05 µM
RKO [14]
  IC50: 0.08 µM
[15]
  Activity: 62.3%
[16]
  Activity: 1%
SK-OV-3
  IC50: 0.06 µM
[17]
  Activity: 92.8%
[18]
  Activity: 57.5%
[19]
  Activity: 60.7%
[20]
  Activity: 26.1%
Tubulin [21]
  IC50: 0.52 µM
[22]
  Activity: 2.3%
L1210 [23]
  IC50: 0.05 µM
Tubulin [24]
  IC50: 0.4 µM
[25]
  Activity: 8.4%
K562
  IC50: 0.07 µM
[26]
  Activity: 34.1%
[27]
  IC50: 0.05 µM
[28]
  Activity: 62%
[29]
  Activity: 11.8%
SF-268
  IC50: 0.06 µM
[30]
  EC50: 0.09 µM
[31]
  Activity: 10.8%
[32]
  Activity: 62.1%
[33]
  Activity: 6.2%
[34]
  Activity: 27.1%
[35]
  Activity: 11.6%
[36]
  Activity: 9.2%
[37]
  Activity: 26.2%
Tubulin [38]
  IC50: > 100 µM
NCI-H460
  IC50: 0.07 µM
[39]
  Activity: 13.2%
[40]
  Activity: 26.1%
